Screens deposited in PubChem by several laboratories.
Only some compounds are listed: those with a hit (about 4.1% of all), similar ones and a draw of the others.
Cl transport mod: KCC2 cotransporter modulators, thallium flux, primary screen, cell-based, HEK293 KCC2, FluoZin-2 fluorescence, MLSMR; Solute carrier family 12 member 5 (Homo sapiens), Q9H2X9; KCC2 cells, thallium flux FluoZin-2 fluorescence; B-score of Tl+ flux slope (higher = more flux/activation; lower = inhibition) at 10 µM; actives 2.2% (n = 190,000); AID 1456, 2008;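 active = thallium flux slope and its plate-corrected score both differing from the plate sample mean at a set confidence after two filtering rounds, in either direction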;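 also: slope of fluorescence scaled to starting intensity during 10 to 20 s after thallium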
ROMK mod: ROMK potassium channel modulators, primary screen, cell-based, thallium flux, MLSMR library | B-score at 10 µM | actives 2% (n = 130,000) | Tet-inducible ROMK, thallium flux fluorescence; actives lie on both sides | AID 1918, 2009;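 active = signal ratio slope over the read window, or its plate-corrected B-score, at least 3 SD from the plate mean, either direction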;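 also: B-score of the F/F0 ratio slope over 7 to 12 s after thallium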
Target sequence (P48048 whole entry, looked up): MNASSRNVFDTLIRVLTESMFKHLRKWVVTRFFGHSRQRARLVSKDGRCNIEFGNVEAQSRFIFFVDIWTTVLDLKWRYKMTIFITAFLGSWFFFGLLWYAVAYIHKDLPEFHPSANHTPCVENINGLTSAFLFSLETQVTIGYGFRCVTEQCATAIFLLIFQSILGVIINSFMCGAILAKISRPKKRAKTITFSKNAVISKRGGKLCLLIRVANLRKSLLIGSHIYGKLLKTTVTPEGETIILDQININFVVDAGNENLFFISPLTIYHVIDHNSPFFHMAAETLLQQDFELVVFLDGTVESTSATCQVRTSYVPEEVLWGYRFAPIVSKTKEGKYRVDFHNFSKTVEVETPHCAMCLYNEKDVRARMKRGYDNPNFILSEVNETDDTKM
Redox H2O2 prof: compounds producing H2O2 with reducing agent – biochemical, NIH compound library profiling, artefact control for MLSCN library redox annotation, primary screen | activation, % at 10 µM | DTT-dependent redox cycling H2O2, phenol red/HRP absorbance; 100% = 100 µM peroxide control, 0% = buffer | actives 0.03% (n = 200,000) | AID 878, 2007;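 active = activation of at least 50% relative to the plate's high and low controls in the primary single-dose screen; inactive = activation below 50%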;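 also: compound incubated with DTT at 0.8 mM final as the reducing agent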
Dynein cargo inh: inhibitors of GR-EGFP nuclear translocation, primary screen, dynein cargo transport inhibitor project, imaging, high-content, 3617.4 mouse cells. test concentration mostly 20 µM; stimulated with dexamethasone, 1 µM; stronger effect = lower value. z-score, hits read low. actives 0.47% (n = 220,000). AID 1381, 2008;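 active = plate z-score of nuclear minus cytoplasmic receptor signal below a set negative limit, without overly bright fluorescence or cell loss, cut at about -3.5 in these data, passing the limit was not always enough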;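 also: z-score of nuclear minus cytoplasmic ring GR-EGFP intensity difference per well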
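Buffer or medium: tet-free medium with charcoal-stripped serum / Also added: dexamethasone agonist, 1.0 µM final, for 30 min / Timing: induction 48 h, compound 1 h, agonist 30 min / Measured by: high-content fluorescence imaging after fixation / Read-out: nuclear-to-cytoplasmic GR-EGFP distribution per well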
Autophagy HCS: autophagy modulators in MEF cells, primary screen, imaging, high-content, MEF GFP-LC3; actives 0.98% (n = 190,000); calls only at 10 µM (by protocol); AID 463193, 2010; MEF GFP-LC3 puncta imaging; test concentration mostly 10 µM;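 active = percentage of spot-positive cells more than 3 SD above its plate mean, without a fluorescence outlier flag or 80% toxicity; inconclusive = no clear call, values can overlap the other calls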;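 also: spot-positive cell cutoff set from DMSO-treated cells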
Dynein confirm: dynein cargo transport inhibitors, GR-EGFP translocation, confirmation, imaging, high-content imaging, GR-EGFP cells. shares compounds with Dynein cargo inh. 3617.4 GR-EGFP nuclear translocation imaging, dexamethasone-induced. calls only at 20 µM. actives 69% (n = 1,000). AID 463116, 2010;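 active = inhibition of receptor movement into the nucleus at or above a set limit in both runs, with normal cell brightness and cell count; inconclusive = limit reached in only one run, brightness and count normal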;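 also: dexamethasone at 1 µM final in well for 30 min; nuclear minus cytoplasmic GR-EGFP mean intensity difference in channel 2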
Numbers without * were called inactive; i = inactive; ? = inconclusive; . = no result shown; + = active, no number.

SMILES | Cl transport mod | ROMK mod | Redox H2O2 prof | Dynein cargo inh | Autophagy HCS | Dynein confirm
CC(OC(=O)c1snc(C(=O)NC2CCCCC2)c1N)C(=O)NC(C)(C)C (stereo unspecified) | -0.13 | -2.1 | 0 | -0.66 | i | .
O=C(CSC1=Nc2ccccc2C2CC=NN12)Nc1ccc2c(c1)OCO2 (stereo unspecified) | -0.3 | -1.1 | 0 | -3.7* | i | +
O=C1COc2ccc(C(=O)CCl)cc2N1 | . | . | . | -4* | . | +
CCC(C)(C)C1CCc2[nH]nc(C(=O)N/N=C(\C)c3ccco3)c2C1 (stereo unspecified) | 0.0089 | . | . | -3.8* | . | i
Cc1nc(C)c(C(=O)O)s1 | -1.7 | . | . | -1.5 | . | .
CS(=O)(=O)N(CC(=O)Nc1ccc(S(=O)(=O)N2CCOCC2)cc1)c1ccccc1Br | 0.3 | -0.086 | 0 | -0.6 | i | .
Brc1ccc(-c2ncc3ccccn23)cc1 | -3.1 | . | . | -0.64 | . | .
CC(=O)OCCNc1cc(SCc2ccco2)c2nonc2c1[N+](=O)[O-] | 0.16 | -1 | 1 | -5.8* | i | +
O=c1[nH][nH]c2ccccc2c1=O | -0.096 | . | . | -0.64 | . | .
CCc1ccccc1NC(=O)CC1SCCNC1=O (stereo unspecified) | -0.31 | -1 | 0 | -0.21 | i | .
Cc1[nH]c2ccccc2c1/C=N/Nc1ccc([N+](=O)[O-])cc1 | -0.14 | . | 6 | -3.9 | + | i
CN(C)c1oc(-c2ccccc2[N+](=O)[O-])nc1C#N | 1.1 | . | . | -5.1* | . | i
O=S(=O)(c1cccc(F)c1)N1CCN(C(=S)NCc2ccccc2)CC1 | -0.66 | 0.07 | -2 | 0.81 | i | .
CCOC(=O)CS(=O)(=O)c1nc(-c2ccc(F)cc2)cc(C(F)(F)F)n1 | -2.6 | . | 1 | -4.8 | i | +
CCCCCn1c(=O)c2ccccc2n2c(CCl)nnc12 | -0.66 | -1 | -2 | -6.5* | i | +
CCNc1c([N+](=O)[O-])c(=O)n(CC)c2ccccc12 | -0.36 | . | . | -0.23 | . | .
O=[N+]([O-])c1c(NCCCO)cc(Sc2ccc(Cl)cc2)c2nonc12 | 0.0096 | -1.2 | 0 | -4.7* | i | +
O=C(CSc1nnc(-c2cccnc2)s1)Nc1ccc(C(=O)O)cc1 | 0.97 | . | 0 | 0.5 | i | .
O=C(NCC1CCCO1)c1ccc(CNS(=O)(=O)c2cccc(Cl)c2)cc1 (stereo unspecified) | -0.11 | 0.4 | -1 | -0.16 | i | .
CSCCC(NC(=O)c1ccc([N+](=O)[O-])cc1Cl)C(=O)OCC(=O)NCC(F)(F)F (stereo unspecified) | -0.3 | . | 0 | -1.2 | i | .
CCCCCCc1cc2cc(C(=O)NC)c(=N)oc2cc1O | 1.4 | . | 0 | -7.5* | i | +
Cc1cc(C(F)(F)F)nc(-n2cc(-c3ccccc3)nn2)n1 | 0.85 | 2 | 1 | 0.26 | i | .
O=C(O)CSCC(=O)N1CCN(S(=O)(=O)c2cc(Cl)cc(Cl)c2)CC1 | 0.45 | -0.062 | . | 0.22 | . | .
CCOC(=O)c1c(C)[nH]c(C)c1C(=O)CSc1nc2ccccc2n1CC | 0.13 | . | -1 | 0.65 | i | .
CCC(C)[C@H](NC(=O)Nc1cccc(Br)c1)C(=O)OC (stereo partly specified) | -0.4 | 0.2 | 0 | -0.64 | i | .
SMILES | Cl transport mod | ROMK mod | Redox H2O2 prof | Dynein cargo inh | Autophagy HCS | Dynein confirm
O=C(NCc1ccccn1)c1coc(=O)c(Br)c1 | 0.73 | -1.1 | 3 | -4.1* | i | i
O=C1C=CC(=O)N1CCNc1ncc(C(F)(F)F)cc1Cl | -0.76 | -0.091 | -1 | -5.5* | i | +
COc1ccc(-c2nnc(Sc3nc4ccccc4o3)c3ccccc23)cc1 | -0.061 | 0.024 | -4 | -4.2* | i | +
O=C(NNC(=O)c1c(F)cccc1F)c1sccc1-n1cccc1 | 1.1 | -0.62 | -2 | 0.45 | i | .
Cc1ccc(Sc2ccc(NC(=O)CCl)cc2)cc1C | -0.093 | 1.4 | 0 | -4.5* | i | +
CCOC(=O)C(NC(=O)c1cccc(Cl)c1)(Nc1sc2c(c1C(N)=O)CCC2)C(F)(F)F (stereo unspecified) | -0.32 | . | 0 | -4.5* | i | +
CN(CCO)c1cnccn1 | -0.02 | -0.022 | -2 | 0.61 | i | .
Cc1cccc(NC(=O)CN2C(=O)N/C(=C/c3ccc(C)s3)C2=O)c1 | 0.13 | . | 0 | -4.5 | i | ?
CS(=O)(=O)c1nc(-c2ccc(Br)cc2)cc(-c2ccccc2)c1C#N | 0.64 | . | 0 | -6* | + | +
O=C(CCC(=O)Nc1ccc(Cl)cc1Cl)N/N=C/c1ccc([N+](=O)[O-])o1 | -0.32 | 1 | 0 | -5.2* | i | +
Cc1onc(-c2ccccc2)c1C(=O)Nc1nc2c(s1)CCCC2 | 0.6 | 0.99 | 1 | 0.32 | i | .
COc1ccc(/C=C\c2nc(=O)c3ccccc3o2)cc1 | -0.83 | -0.61 | 0 | -3.6* | i | +
CC(C)(C)C(=O)Nc1ccc(-c2cc3cc(Cl)ccc3o2)cc1 | 0.22 | 2.1 | . | -0.77 | . | .
Nc1ncccc1OCc1ccc(Cl)c(Cl)c1 | -0.18 | -0.23 | . | -0.5 | . | .
Cn1ccnc1Sc1cc(NCCCO)c([N+](=O)[O-])c2nonc12 | -0.41 | 1.2 | 1 | -4.9* | i | +
NS(=O)(=O)c1ccc2nc(NC(=O)c3ccncc3)sc2c1 | 0.56 | 1.5 | -1 | 0.96 | i | .
O=[N+]([O-])c1ccc(N/N=C/c2cn(Cc3ccc(F)cc3)c3ccccc23)nc1 | 0.55 | . | 1 | -5.4 | + | ?
O=C(Oc1ccccc1)c1cccc(COC(=O)c2cnccn2)c1 | . | 0.035 | 2 | -4.1 | i | i
CCC1=NN2C(=N)/C(=C\c3cccn3-c3ccc(OC)cc3)C(=O)N=C2S1 | 1.4 | 0.68 | -1 | 1.9 | i | .
COc1ccccc1C(=O)/C=C/c1ccc(N2CCCCC2)c([N+](=O)[O-])c1 | -0.25 | . | 1 | -5.4* | i | +
CCOC(=O)/C(=C\c1cn(C)c2ccccc12)[N+](=O)[O-] | -5.2 | . | -1 | -3.7* | i | +
O=C(CN1CCOCC1)Nc1ccccc1Sc1ccc(Cl)cc1 | -0.73 | -0.25 | 0 | 0.38 | i | .
COC(=O)[C@@H]1C[C@@]2(O)[C@H](O)[C@H](O)[C@H](O)C[C@H]2N1Cc1ccc(C(F)(F)F)cc1 | 0.77 | . | . | 2.6 | . | .
CCC(=O)Nc1cccc(C(=O)/C=C/c2ccc(F)cc2)c1 | -0.39 | -1.8 | -1 | -4.8* | i | +
S=C(NCC1CCCO1)N1CCN(c2cccc(Cl)c2)CC1 (stereo unspecified) | -1.1 | -2 | 0 | 0.082 | i | .
Cc1cc(C(=O)CCl)c(C)n1-c1cccc(S(=O)(=O)N2CCOCC2)c1 | 0.51 | -0.032 | 0 | -5.3* | i | +
O=C(Nc1ccccc1)C1=C(O)CC(c2ccco2)CC1=Nc1ccccc1 (stereo unspecified) | . | 0.014 | -9 | -0.26 | i | .
